This passage reports IC50, Kd and inhibition results from ChEMBL document CHEMBL3124858, “Drug design targeting protein-protein interactions (PPIs) using multiple ligand simultaneous docking (MLSD) and drug repositioning: discovery of raloxifene and bazedoxifene as novel inhibitors of IL-6/GP130 interface” (J Med Chem, 2014).

A short description of assay [1]: Cytotoxicity against ER-negative human SUM159 cells assessed as cell viability after 72 hrs by MTT assay in presence of IL-6. The assay is classed as functional, cell-based. The following applies: SUM-159-PT. In a few lines:
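SUM159 (ER negative) seeded at 3,000 cells/well, given […] compound in triplicate with 10% FBS. Incubated 72 h at 37 °C, then MTT read-out, absorbance at 595 nm. IC50 from curve fitting.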

Assay [2] addresses T1, Interleukin-6 receptor subunit beta (Homo sapiens, UniProt P40189).
T1 sequence (P40189 whole entry): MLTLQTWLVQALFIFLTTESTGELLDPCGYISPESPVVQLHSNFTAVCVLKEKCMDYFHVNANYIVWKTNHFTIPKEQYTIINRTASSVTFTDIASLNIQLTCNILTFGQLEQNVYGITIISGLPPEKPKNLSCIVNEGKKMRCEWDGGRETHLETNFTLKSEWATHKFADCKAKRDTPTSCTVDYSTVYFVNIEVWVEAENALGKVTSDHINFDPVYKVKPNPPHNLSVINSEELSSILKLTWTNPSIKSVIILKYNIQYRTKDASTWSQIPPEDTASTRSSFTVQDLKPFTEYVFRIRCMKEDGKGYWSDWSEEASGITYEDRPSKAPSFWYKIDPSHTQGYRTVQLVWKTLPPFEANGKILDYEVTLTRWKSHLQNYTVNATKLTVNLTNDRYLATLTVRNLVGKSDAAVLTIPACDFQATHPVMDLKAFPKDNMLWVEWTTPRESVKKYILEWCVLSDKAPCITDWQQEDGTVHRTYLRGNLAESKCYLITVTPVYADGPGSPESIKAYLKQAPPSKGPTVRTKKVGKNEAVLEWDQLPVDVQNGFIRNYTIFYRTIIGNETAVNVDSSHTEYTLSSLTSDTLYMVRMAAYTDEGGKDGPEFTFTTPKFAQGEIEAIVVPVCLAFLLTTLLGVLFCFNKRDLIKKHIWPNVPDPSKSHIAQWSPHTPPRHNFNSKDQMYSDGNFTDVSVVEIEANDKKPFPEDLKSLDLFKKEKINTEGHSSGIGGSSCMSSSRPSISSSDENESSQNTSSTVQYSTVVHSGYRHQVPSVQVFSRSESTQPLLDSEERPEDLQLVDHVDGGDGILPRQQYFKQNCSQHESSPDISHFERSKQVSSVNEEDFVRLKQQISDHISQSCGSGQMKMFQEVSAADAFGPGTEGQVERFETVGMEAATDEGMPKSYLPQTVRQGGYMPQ
Briefly: Binding affinity to GP130 (unknown origin) by surface plasmon resonance analysis.

The target of assay [3] is LIFR/GP130 (Homo sapiens) (UniProt P40189+P42702). In words: Inhibition of LIFR/GP130 interaction in human PANC-1 cells assessed as inhibition of LIF-induced STAT3 phosphorylation at Y705 at 25 uM after 24 hrs by Western blot analysis. Format: cell-based.
LIFR/GP130 (Homo sapiens), sequence (P42702 whole entry, looked up, one chain of several): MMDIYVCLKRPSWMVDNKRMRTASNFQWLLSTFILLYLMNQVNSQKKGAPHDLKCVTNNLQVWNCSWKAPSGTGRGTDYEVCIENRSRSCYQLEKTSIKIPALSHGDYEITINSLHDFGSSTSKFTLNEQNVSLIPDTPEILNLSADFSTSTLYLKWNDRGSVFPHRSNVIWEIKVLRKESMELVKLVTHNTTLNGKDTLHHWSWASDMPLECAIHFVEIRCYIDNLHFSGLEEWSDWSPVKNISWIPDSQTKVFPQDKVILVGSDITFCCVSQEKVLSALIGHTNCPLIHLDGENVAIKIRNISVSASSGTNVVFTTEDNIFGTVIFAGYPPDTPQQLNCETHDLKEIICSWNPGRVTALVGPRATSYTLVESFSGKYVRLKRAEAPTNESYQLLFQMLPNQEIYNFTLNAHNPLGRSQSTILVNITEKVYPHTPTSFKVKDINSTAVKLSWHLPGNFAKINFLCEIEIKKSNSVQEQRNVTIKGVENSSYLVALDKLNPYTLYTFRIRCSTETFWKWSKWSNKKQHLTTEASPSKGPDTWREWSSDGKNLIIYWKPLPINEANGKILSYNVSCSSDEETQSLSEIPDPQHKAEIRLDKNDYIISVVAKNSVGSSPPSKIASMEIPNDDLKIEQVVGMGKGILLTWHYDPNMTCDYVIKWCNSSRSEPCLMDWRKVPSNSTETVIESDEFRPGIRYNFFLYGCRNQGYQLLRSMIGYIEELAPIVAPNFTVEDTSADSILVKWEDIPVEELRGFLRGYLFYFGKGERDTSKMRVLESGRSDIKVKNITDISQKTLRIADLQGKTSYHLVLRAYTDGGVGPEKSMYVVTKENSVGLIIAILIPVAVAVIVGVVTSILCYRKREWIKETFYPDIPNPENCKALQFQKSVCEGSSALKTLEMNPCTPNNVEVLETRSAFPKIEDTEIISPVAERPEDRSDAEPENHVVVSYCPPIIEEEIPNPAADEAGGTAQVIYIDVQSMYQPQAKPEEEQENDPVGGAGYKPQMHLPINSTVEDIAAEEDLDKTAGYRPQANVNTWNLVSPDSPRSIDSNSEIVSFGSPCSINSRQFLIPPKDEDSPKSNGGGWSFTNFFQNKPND
For assay [4], the target named is T2, IL6Ralpha/GP130 (Homo sapiens) (UniProt P08887+P40189). Briefly: Inhibition of IL-6Ralpha/GP130 interaction in ER-negative human SUM159 cells overexpressing IL-6 assessed as inhibition of constitutive STAT3 phosphorylation at Y705 at 15 to 50 uM after 24 hrs by Western blot analysis. The assay is classed as cell-based. In a few lines: (§1)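 Constitutive STAT3 activity in SUM159 (ER negative) cells grown in DMEM/10% FBS. Compound (10-50µM) or DMSO added at 60-80% confluence with 10% FBS for 24 h. RIPA whole-cell lysates run on SDS-PAGE and immunoblotted overnight at 4 °C for pSTAT3 (Tyr705), STAT3 and GAPDH. Detection by chemiluminescence.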
T2 sequence (P08887 whole entry, looked up, one chain of several): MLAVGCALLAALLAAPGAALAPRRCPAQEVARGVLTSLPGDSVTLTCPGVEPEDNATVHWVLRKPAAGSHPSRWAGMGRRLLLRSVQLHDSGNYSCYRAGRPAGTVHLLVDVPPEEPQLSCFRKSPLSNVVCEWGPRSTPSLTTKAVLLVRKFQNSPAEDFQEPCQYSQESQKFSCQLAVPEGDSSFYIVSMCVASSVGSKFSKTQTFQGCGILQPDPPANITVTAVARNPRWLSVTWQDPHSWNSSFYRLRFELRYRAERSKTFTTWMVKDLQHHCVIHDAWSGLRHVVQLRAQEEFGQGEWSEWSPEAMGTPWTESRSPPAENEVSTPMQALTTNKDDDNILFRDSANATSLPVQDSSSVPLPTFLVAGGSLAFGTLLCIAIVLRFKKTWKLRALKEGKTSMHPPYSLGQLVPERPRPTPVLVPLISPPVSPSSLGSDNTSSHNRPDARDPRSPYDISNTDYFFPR

The next assay concerns PANC-1. Briefly: Inhibition of IFN-gamma receptor/GP130 interaction in human PANC-1 cells assessed as inhibition of IFN-gamma-induced STAT1 phosphorylation at Y701 at 25 uM […] measured after 24 hrs by Western blot analysis. Format: cell-based. A digest of the protocol: (§2)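 PANC-1 cells (GP130+, ER−) in DMEM/10% FBS, stimulated with 50 ng/ml IL-6 or IFN-γ for 30 min before compound (10-50µM range), then 24 h at 60-80% confluence with 10% FBS. Whole-cell extracts made in RIPA with protease inhibitors. Blotted for pSTAT3 (Tyr705), STAT3, pSTAT1 (Tyr701), STAT1 and GAPDH, with chemiluminescent detection.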

Assay [5] in a line: Cytotoxicity against human MIAPaCa2 cells assessed as cell viability. The assay is classed as functional, cell-based. The following applies: MIA PaCa-2.
The target of assay [6] is T2, IL6Ralpha/GP130 (Homo sapiens). In words: Inhibition of IL-6Ralpha/GP130 interaction in human PANC-1 cells assessed as inhibition of IL-6-induced STAT3 phosphorylation at Y705 at 25 uM […] measured after 24 hrs by Western blot analysis. Format: cell-based. A digest of the protocol:
as §2

Assay [7] shares this target. In words: Inhibition of IL-6Ralpha/GP130 interaction in ER-negative human SUM159 cells overexpressing IL-6 assessed as inhibition of constitutive STAT3 phosphorylation at Y705 at 10 to 30 uM after 24 hrs by Western blot analysis. Format: cell-based. In a few lines: as §1

pIC50, pKd: −log10 of the molar value. The source made the active and inactive calls. The rule behind the calls is not given here.

With `CCCCC1=C(C)C(=O)[C@](C)(CN2c3ccccc3[C@]3(O)CCOC23)C1=O` (stereo partly drawn) [MADINDOLINE A], the pIC50 in assay [1] is below 3.60. In assay [2], this molecule had a pKd of 3.54.

As to `O=C(c1ccc(OCCN2CCCCC2)cc1)c1c(-c2ccc(O)cc2)sc2cc(O)ccc12` [RALOXIFENE], the inhibition result (in assay [3]; with PANC-1) was “inactive” throughout. Besides, in assay [4], the inhibition result is “Active”. For the same molecule, the pIC50 in assay [1] was 4.36; in assay [5] it was 4.58.

As for `Cc1c(-c2ccc(O)cc2)n(Cc2ccc(OCCN3CCCCCC3)cc2)c2ccc(O)cc12` [BAZEDOXIFENE], the inhibition result (in assay [3]; with PANC-1) was “inactive” in each case. The inhibition entry in assay [6] and in assay [7] was “Active” each time. Moreover, the figures for the pIC50 in assay [1] and in assay [5] were 4.60 and 5.01, respectively.
